The subject of assay [1] is Cortical neurone. The experiment in a line: Neuroprotective activity against fibril amyloid beta (25 to 35)-induced cell death in Sprague-Dawley rat 5 days old neonatal primary cortical neurons assessed as increase in cell viability pretreated for 2 hrs followed by 10 uM fibril amyloid beta (25 to 35) addition measured after 48 hrs by MTT assay. Type of assay: functional, cell-based. In outline:
(§1)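 Cortical neurons pretreated 2 h with vehicle (0.1% DMSO) or compound at maximum nontoxic concentration. Then exposed at DIV5 to fibrillar Aβ25–35 (10 μM, 48 h) or at DIV10 to glutamate (30 μM, 24 h). MTT 0.5 mg/mL for 1 h, formazan dissolved in DMSO, OD read at 600 nm. Mean ± SD of three independent experiments.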
For orientation: Tetrazolium dyes change colour on reduction, which living cells bring about.

Assay [2] has as its system Mus musculus. The experiment in a line: Antialzheimer activity in APPswe/PSEN1dE9 double transgenic C57BL/6J mouse model of Alzheimer's disease assessed as decrease in number of unshredded nestlets at 30 mg/kg/day administered via oral gavage over 60 days by nesting test.
Assay [3] is described as follows: Anti-inflammatory activity in Sprague-Dawley rat primary mixed glial cells assessed as inhibition of LPS-induced NO production pretreated for 2 hrs followed by LPS addition measured after 48 hrs by Griess assay. Type of assay: functional, cell-based. The conditions noted are these: Glial cell. A digest of the protocol: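 Mixed cortical glia kept 3 days in DMEM/F12 with 10% FBS, medium changed, 4 more days, then 9 days in Neurobasal/B27 (16 days total). Cultures activated 2 days after medium refresh with 100 ng/mL LPS for 48 h, with compound at maximum nontoxic concentration. Medium nitrite read by Griess reagent at 540 nm against NaNO2 standard. Mean ± SD, three independent experiments.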
In general terms: Nitrite, measured by Griess reagent, commonly stands in for NO production.

Assay [4] is described as follows: Antioxidant activity assessed as ABTS radical cation scavenging activity by measuring trolox equivalents by spectrophotometric analysis. Type of assay: functional.
A short description of assay [5]: Anti-inflammatory activity in Sprague-Dawley rat primary mixed glial cells assessed as inhibition of LPS-induced NO production at 50 uM pretreated for 2 hrs followed by LPS addition measured after 48 hrs by Griess assay (reference value: 100%). In kind it is functional, Primary glial cell. Set-up: scale not given: the % may be the effect or the level left.
The subject of assay [6] is Cortical neurone. Kind of assay: Neuroprotective activity against glutamate-induced cell death in Sprague-Dawley rat 10 days old neonatal primary cortical neurons assessed as cell death at maximum non toxic concentration pretreated for 2 hrs followed by 30 uM glutamate addition measured after 24 hrs by MTT assay (reference value: 41.22 +/- 3.40%). In kind it is functional.

The test system of assay [7] is Cortical neurone. The experiment in a line: Neuroprotective activity against fibril amyloid beta (25 to 35)-induced cell death in Sprague-Dawley rat 5 days old neonatal primary cortical neuron assessed as inhibition of fibril amyloid beta (25 to 35)-induced decrease in tau protein level at 50 uM pretreated for 2 hrs followed by 10 uM fibril amyloid beta (25 to 35) addition measured after 48 hrs by fluorescein isothiocyanate dye-based immunocytochemistry analysis. In kind it is functional. In outline: (§2)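 Cortical neurons at DIV5 (fibrillar Aβ25–35 10 μM, 48 h) or DIV10 (glutamate 30 μM, 24 h), after 2 h with 50 μM compound. Fixed in 4% paraformaldehyde, permeabilized with Triton X-100, blocked with donkey serum. Stained with anti-MAP2 and anti-tau (1:100, overnight at 4 °C), then FITC and RRX secondaries. Integrated density relative to vehicle. Mean ± SEM, n=3.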

Assay [8] deals with Cytochrome P450 3A4 (Homo sapiens, UniProt P08684). The experiment in a line: Inhibition of CYP3A4 in human liver microsomes. In kind it is ADME. (In general: Microsomes from liver hold many membrane-bound enzymes, among them those of drug oxidation.)
Assay [9] deals with Cortical neurone. Kind of assay: Neuroprotective activity against glutamate-induced cell death in Sprague-Dawley rat 10 days old neonatal primary cortical neuron assessed as inhibition of glutamate-induced decrease in MAP2 level at 50 uM pretreated for 2 hrs followed by 30 uM glutamate addition measured after 24 hrs by fluorescein isothiocyanate dye-based immunocytochemistry analysis. In kind it is functional. In outline:
as §2

Assay [10] has as its system Cortical neurone. Kind of assay: Neuroprotective activity against fibril amyloid beta (25 to 35)-induced cell death in Sprague-Dawley rat 5 day old neonatal primary cortical neurons assessed as cell death at maximum non toxic concentration pretreated for 2 hrs followed by 10 uM fibril amyloid beta (25 to 35) addition measured after 48 hrs by MTT assay (reference value: 39.20 +/- 0.88%). In kind it is functional. A digest of the protocol:
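Rat cortical neurons from pups, papain-dissociated, cytosine arabinoside (5 μM, 1 day) to remove non-neuronal cells, used at DIV5. Vehicle 0.1% DMSO or compound pretreatment before fAβ25–35 (aged 1 week at 37 °C). Viability by MTT reduction: 0.5 mg/mL for 1 h, formazan dissolved in DMSO, OD600. Mean ± SD of three independent experiments.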

Assay [11] concerns Mus musculus. The experiment in a line: Antialzheimer activity in APPswe/PSEN1dE9 double transgenic C57BL/6J mouse model of Alzheimer's disease assessed as increase in nesting score at 30 mg/kg/day administered via oral gavage over 60 days by nesting test. In kind it is functional, organism-based. In outline: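 Female APP/PS1 C57BL/6J mice, 5 months old, given compound by oral gavage at 30 mg/kg/day for 60 days. Wild-type siblings received vehicle. Two nestlets (about 5 g) placed in the cage 1 h before the dark cycle. Nest score and unshredded nestlet weight recorded. Mean ± SD per group.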

Assay [12] deals with Cortical neurone. The experiment in a line: Neuroprotective activity against fibril amyloid beta (25 to 35)-induced cell death in Sprague-Dawley rat 5 days old neonatal primary cortical neuron assessed as increase in cell viability at 50 uM pretreated for 2 hrs followed by 10 uM fibril amyloid beta (25 to 35) addition measured after 48 hrs by calcein AM dye-based confocal laser scanning microscopic analysis. In kind it is functional. In outline:
(§3)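 Rat pup cortical neurons in Neurobasal/B27, given 5 μM cytosine arabinoside for 1 day. Used at DIV5 for Aβ25–35 fibrils (aged 1 week at 37 °C; 10 μM, 48 h) or DIV10 for glutamate (30 μM, 24 h), after 2 h with 50 μM compound or 0.1% DMSO. Cells loaded with 1 μM calcein AM and ethidium homodimer-1 for 30 min at room temperature, imaged by confocal microscopy. Live-cell count and integrated density expressed relative to vehicle. Mean ± SEM, n=3.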

The test system of assay [13] is Cortical neurone. The experiment in a line: Neuroprotective activity against glutamate-induced cell death in Sprague-Dawley rat 10 days old neonatal primary cortical neuron assessed as inhibition of glutamate-induced decrease in tau level at 50 uM pretreated for 2 hrs followed by 30 uM glutamate addition measured after 24 hrs by fluorescein isothiocyanate dye-based immunocytochemistry analysis. In kind it is functional. In outline:
as §2

Assay [14] concerns Cortical neurone. The experiment in a line: Neuroprotective activity against glutamate-induced cell death in Sprague-Dawley rat 10 days old neonatal primary cortical neurons assessed as increase in cell viability pretreated for 2 hrs followed by 30 uM glutamate addition measured after 24 hrs by MTT assay. Type of assay: functional, cell-based. In outline: as §1
In assay [15] the test system is Cortical neurone. Kind of assay: Neuroprotective activity against glutamate-induced cell death in Sprague-Dawley rat 10 days old neonatal primary cortical neuron assessed as increase in cell viability at 50 uM pretreated for 2 hrs followed by 30 uM glutamate addition measured after 24 hrs by calcein AM dye-based confocal laser scanning microscopic analysis. In kind it is functional. A digest of the protocol: as §3

For assay [16], the system named is Cortical neurone. The experiment in a line: Neuroprotective activity against fibril amyloid beta (25 to 35)-induced cell death in Sprague-Dawley rat 5 days old neonatal primary cortical neuron assessed as inhibition of fibril amyloid beta (25 to 35)-induced decrease in MAP2 level at 50 uM pretreated for 2 hrs followed by 10 uM fibril amyloid beta (25 to 35) addition measured after 48 hrs by fluorescein isothiocyanate dye-based immunocytochemistry analysis. In kind it is functional. A digest of the protocol:
as §2

Activity calls are given as the source filed them. The rule behind the calls is not given here. Where only a bound is given, the exact number is not on record here.

Sequence of Cytochrome P450 3A4 (P08684 whole entry): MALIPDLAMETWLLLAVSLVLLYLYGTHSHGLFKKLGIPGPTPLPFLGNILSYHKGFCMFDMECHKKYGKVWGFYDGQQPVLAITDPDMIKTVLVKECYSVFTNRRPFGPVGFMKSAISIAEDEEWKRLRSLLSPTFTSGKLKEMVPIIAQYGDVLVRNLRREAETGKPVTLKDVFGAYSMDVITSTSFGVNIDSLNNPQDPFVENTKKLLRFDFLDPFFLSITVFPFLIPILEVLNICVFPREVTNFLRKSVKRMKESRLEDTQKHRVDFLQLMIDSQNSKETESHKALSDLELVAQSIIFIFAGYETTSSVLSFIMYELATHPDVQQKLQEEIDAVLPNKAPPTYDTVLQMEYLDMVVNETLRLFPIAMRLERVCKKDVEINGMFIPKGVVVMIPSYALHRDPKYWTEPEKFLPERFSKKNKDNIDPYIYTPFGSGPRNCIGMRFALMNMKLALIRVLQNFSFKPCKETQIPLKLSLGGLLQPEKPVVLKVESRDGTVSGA

For the compound `CCOC(=O)/C=C/c1ccc(/C=C/c2cc(O)c(O)c(O)c2)cc1`, the EC50 (commonly the concentration needed to bring the measured effect to its halfway point) in [1] was 40.9 µM; in [3], 99.2 µM; in assay [14] it was above 50 µM. Moreover, the outcome in assay [2] and in assay [11] was inactive. The Activity in [4] came to 0.14 mMequiv; in assay [5], 72.93%; in assay [6], 28.05%; in assay [10], 19.23%. Also, the inhibition entry in assay [7] was “inactive”. Besides, inhibition in assay [8] was half-maximal at 36.2 µM (IC50). The inhibition entry in assay [9] and in assay [13] was “Active” in each case. For the same compound, the outcome in [12] and in assay [15] was Active.
Take `Oc1ccc(-c2cc3cc(Br)cc(O)c3o2)cc1O`: the results for the EC50 in assay [1], in assay [3] and in assay [14] were 36.5 µM, above 100 µM and above 50 µM, respectively. For the same compound, the inhibition entry in assay [16] is “Active”. The Activity in assay [4] is 0.06 mMequiv; in assay [5] it was 86.85%; in [6], 31.45%; in [10], 16.95%. Besides, the inhibition result in assay [7] was “inactive”. Also, in assay [8], the IC50 (in general, the midpoint of a concentration-inhibition curve) stood at 23.5 µM. In addition, the outcome in [12] was Active.
For `Oc1ccc(-c2cc3c(Br)ccc(O)c3o2)cc1O`, the EC50 in [1] is 26.7 µM; in assay [3], above 100 µM; in [14] it was above 0.5 µM. The inhibition entry in assay [16] was “Active”. Moreover, the Activity in assay [4] is 0.12 mMequiv; in assay [5], 61.64%; in assay [6], 40.83%; in assay [10], 4.11%. Besides, the inhibition result in assay [7] is “inactive”. The result in assay [12] was Active.
On to `CCOC(=O)/C=C/c1cc(O)c(O)cc1-c1cc2ccccc2o1`, for which the EC50 in assay [1] was above 50 µM; in [3], above 100 µM; in [14], 46.1 µM. Also, the result in assay [2], in assay [11], in assay [12] and in [15] was Active. Besides, the Activity is 0.01 mMequiv in assay [4], 49.61% in [5], 21% in assay [6] and 25.45% in assay [10]. The inhibition entry in assay [7] was “inactive”. For the same compound, in [8], 11.2 µM corresponded to half-maximal inhibition (IC50). Further, the inhibition result in [9] and in [13] was “Active” in each case.
Regarding `CCOC(=O)/C=C/c1cc(O)c2oc(-c3cc(O)c(O)c(O)c3)cc2c1`, the EC50 in assay [1] was 53 µM; in assay [3] it was 56.6 µM; in [14] it was 33 µM. Also, the outcome in assay [2], in assay [11], in assay [12] and in [15] was Active. Also, the Activity in assay [4] is 0.94 mMequiv; in assay [5], 40.35%; in [6], 24.48%; in [10], 21.18%. Further, the inhibition entry in assay [7] was “inactive”. In assay [8], this compound gave an IC50 of 21.7 µM. For the same compound, the inhibition result in [9] and in [13] was “Active” each time.

The record behind these values is ChEMBL document CHEMBL4043092, “Neuroprotective and Antineuroinflammatory Effects of Hydroxyl-Functionalized Stilbenes and 2-Arylbenzo[b]furans” (J Med Chem, 2017).
